≈ marks a conversion by molar mass, not a printed value. Each block holds one compound with its values, some of them ahead of it. Calls of active or inactive are those of the source. No cut-off for these calls is given here.
Legend:
[1] = target: T1, Sphingosine 1-phosphate receptor 4 (Homo sapiens, UniProt O95977); assay: Agonist activity at human S1P4R receptor expressed in CHO cell membranes by [35S]GTPgamma binding assay; format: functional
T1 sequence (O95977 whole entry): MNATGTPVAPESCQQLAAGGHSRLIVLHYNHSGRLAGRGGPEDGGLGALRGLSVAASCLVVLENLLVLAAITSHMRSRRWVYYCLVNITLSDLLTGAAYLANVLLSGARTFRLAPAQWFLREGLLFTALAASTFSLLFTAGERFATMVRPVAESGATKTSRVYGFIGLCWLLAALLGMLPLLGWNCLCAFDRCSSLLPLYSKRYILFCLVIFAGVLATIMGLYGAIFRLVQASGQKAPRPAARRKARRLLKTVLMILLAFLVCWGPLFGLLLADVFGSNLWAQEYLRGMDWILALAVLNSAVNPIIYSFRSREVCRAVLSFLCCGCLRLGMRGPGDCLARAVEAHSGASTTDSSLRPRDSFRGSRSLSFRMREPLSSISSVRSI

[2] = target: T1, Sphingosine 1-phosphate receptor 4; assay: Antagonist activity at human S1P4R receptor expressed in CHO cell membranes by [35S]GTPgamma binding assay; format: functional
Outline: (§1)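 Membranes from CHO clones stably expressing human S1P1 (1−5 μg/well), with S1P2–S1P5 handled comparably. Compound preincubated 15 min, then S1P (4 nM final) and GTPγ³⁵S (0.2 nM final) added. Shaken 120 min at room temperature, then SPA counting. Eight concentrations in duplicate; IC₅₀ from curve fit, mean of ≥3 determinations ± SEM.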

[3] = target: T2, Sphingosine 1-phosphate receptor 1 (Homo sapiens, UniProt P21453); assay: Agonist activity at human S1P1R receptor expressed in CHO cell membranes by [35S]GTPgamma binding assay; format: functional
T2 sequence (P21453 whole entry): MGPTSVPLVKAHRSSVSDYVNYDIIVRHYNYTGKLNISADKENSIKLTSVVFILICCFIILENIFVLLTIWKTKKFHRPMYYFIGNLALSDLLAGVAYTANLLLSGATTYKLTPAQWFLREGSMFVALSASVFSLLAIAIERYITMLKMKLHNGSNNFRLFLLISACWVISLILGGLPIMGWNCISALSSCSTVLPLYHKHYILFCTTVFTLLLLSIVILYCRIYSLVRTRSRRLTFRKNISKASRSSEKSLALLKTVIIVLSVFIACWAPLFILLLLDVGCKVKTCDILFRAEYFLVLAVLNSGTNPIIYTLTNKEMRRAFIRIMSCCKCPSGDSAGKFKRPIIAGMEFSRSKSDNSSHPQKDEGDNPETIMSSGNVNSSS

[4] = target: T2, Sphingosine 1-phosphate receptor 1; assay: Competitive binding affinity to human S1P1R receptor expressed in CHO cell membranes by Schild plot analysis
[5] = target: T2, Sphingosine 1-phosphate receptor 1; assay: Antagonist activity at human S1P1R receptor expressed in CHO cell membranes by [35S]GTPgamma binding assay; format: functional; outline: as §1
[6] = target: T3, Sphingosine 1-phosphate receptor 2 (Homo sapiens, UniProt O95136); assay: Antagonist activity at human S1P2R receptor expressed in CHO cell membranes by [35S]GTPgamma binding assay; format: functional; outline: as §1
T3 sequence (O95136 whole entry): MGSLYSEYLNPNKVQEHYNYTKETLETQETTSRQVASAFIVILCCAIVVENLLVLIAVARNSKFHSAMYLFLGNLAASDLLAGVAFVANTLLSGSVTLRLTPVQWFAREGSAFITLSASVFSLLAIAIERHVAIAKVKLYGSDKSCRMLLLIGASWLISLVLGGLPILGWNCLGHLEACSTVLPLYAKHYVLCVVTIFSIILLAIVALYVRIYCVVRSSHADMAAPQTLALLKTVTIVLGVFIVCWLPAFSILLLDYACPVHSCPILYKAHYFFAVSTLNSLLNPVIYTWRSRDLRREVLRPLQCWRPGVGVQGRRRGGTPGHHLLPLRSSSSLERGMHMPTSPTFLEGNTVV

[7] = target: T4, Sphingosine 1-phosphate receptor 5 (Homo sapiens, UniProt Q9H228); assay: Agonist activity at human S1P5R receptor expressed in CHO cell membranes by [35S]GTPgamma binding assay; format: functional
T4 sequence (Q9H228 whole entry): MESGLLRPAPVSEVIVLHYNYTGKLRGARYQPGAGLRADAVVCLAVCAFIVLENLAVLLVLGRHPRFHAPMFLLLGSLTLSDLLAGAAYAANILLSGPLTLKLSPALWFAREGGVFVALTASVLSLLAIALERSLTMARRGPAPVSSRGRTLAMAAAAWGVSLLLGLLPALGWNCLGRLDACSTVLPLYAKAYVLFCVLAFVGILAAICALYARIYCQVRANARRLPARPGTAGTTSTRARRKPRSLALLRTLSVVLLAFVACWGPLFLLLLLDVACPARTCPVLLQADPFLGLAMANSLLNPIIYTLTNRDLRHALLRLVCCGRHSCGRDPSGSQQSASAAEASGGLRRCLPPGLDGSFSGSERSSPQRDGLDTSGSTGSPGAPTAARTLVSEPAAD

[8] = target: T5, Sphingosine 1-phosphate receptor 3 (Homo sapiens, UniProt Q99500); assay: Agonist activity at human S1P3R receptor expressed in CHO cell membranes by [35S]GTPgamma binding assay; format: functional
T5 sequence (Q99500 whole entry): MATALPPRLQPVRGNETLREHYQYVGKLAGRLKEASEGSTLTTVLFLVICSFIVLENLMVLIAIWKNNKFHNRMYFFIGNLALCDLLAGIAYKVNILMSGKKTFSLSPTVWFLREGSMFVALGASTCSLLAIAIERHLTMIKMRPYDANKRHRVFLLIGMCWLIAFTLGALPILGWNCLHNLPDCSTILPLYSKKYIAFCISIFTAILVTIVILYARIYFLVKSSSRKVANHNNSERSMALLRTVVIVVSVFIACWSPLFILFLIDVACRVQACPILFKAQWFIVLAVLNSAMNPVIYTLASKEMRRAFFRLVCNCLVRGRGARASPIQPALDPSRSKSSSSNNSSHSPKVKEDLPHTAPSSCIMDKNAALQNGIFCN

[9] = target: T5, Sphingosine 1-phosphate receptor 3; assay: Antagonist activity at human S1P3R receptor expressed in CHO cell membranes by [35S]GTPgamma binding assay; format: functional; outline: as §1
[10] = target: T3, Sphingosine 1-phosphate receptor 2; assay: Agonist activity at human S1P2R receptor expressed in CHO cell membranes by [35S]GTPgamma binding assay; format: functional
[11] = target: T4, Sphingosine 1-phosphate receptor 5; assay: Antagonist activity at human S1P5R receptor expressed in CHO cell membranes by [35S]GTPgamma binding assay; format: functional; outline: as §1
[12] = Solubility in pH 6.8 buffer; format: physicochemical
Rattus norvegicus [13] = assay: Reduction in peripheral blood lymphocytes in Lewis rat assessed as remaining circulating lymphocytes level at 30 mg/kg, po administered as single dose measured 24 hrs post dose by automated hematology analyzer; format: functional
Outline: (§2)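 Male Lewis rats receive a single oral dose of compound or vehicle, freshly made in 30% PEG200/buffer. Blood (<200 μL) is drawn by sublingual puncture under isoflurane 5% v/v at baseline and later time points. Lymphocytes are counted on an automated hematology analyzer, and each animal's change is expressed as percent of its own pre-treatment baseline.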

Rattus norvegicus [14] = assay: Reduction in peripheral blood lymphocytes in Lewis rat assessed as remaining circulating lymphocytes level at 30 mg/kg, po administered as single dose measured 14 hrs post dose by automated hematology analyzer; format: functional; outline: as §2
Rattus norvegicus [15] = assay: Increase in allograft survival in stringent Dark Agouti to Lewis rat heterotopic vascular heart allotransplantation model assessed as allograft mean survival time at 0.3 mg/kg, po qd (reference value: 6 days); format: functional
Rattus norvegicus [16] = assay: Reduction in peripheral blood lymphocytes in Lewis rat assessed as remaining circulating lymphocytes level at 100 mg/kg, po administered as single dose measured 12 hrs post dose by automated hematology analyzer; format: functional; outline: as §2
Rattus norvegicus [17] = assay: Reduction in peripheral blood lymphocytes in Lewis rat assessed as remaining circulating lymphocytes level at 100 mg/kg, po administered as single dose measured 14 hrs post dose by automated hematology analyzer; format: functional; outline: as §2
Rattus norvegicus [18] = assay: Increase in allograft survival in stringent Dark Agouti to Lewis rat heterotopic vascular heart allotransplantation model assessed as allograft mean survival time at 10 mg/kg, po bid (reference value: 6 days); format: functional
Outline: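 Hearts from DA donors were transplanted into Lewis recipients, with dosing starting 3 days pre-transplant. The PKC inhibitor was given po b.i.d., mixed in D-glucose and dissolved in PEG400, distilled water and 0.1 M aqueous HCl. Vehicle controls were dosed po b.i.d. Endpoint was graft survival to rejection or predefined termination, reported as median days. Histology used H&E and trichrome with acute rejection scoring.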

Rattus norvegicus [19] = assay: Reduction in peripheral blood lymphocytes in Lewis rat assessed as remaining circulating lymphocytes level at 100 mg/kg, po administered as single dose measured 8 hrs post dose by automated hematology analyzer; format: functional; outline: as §2
Rattus norvegicus [20] = assay: Reduction in peripheral blood lymphocytes in Lewis rat assessed as remaining circulating lymphocytes level at 100 mg/kg, po administered as single dose measured 24 hrs post dose by automated hematology analyzer; format: functional; outline: as §2
Rattus norvegicus [21] = assay: Reduction in peripheral blood lymphocytes in Lewis rat assessed as remaining circulating lymphocytes level at 100 mg/kg, po administered as single dose measured 14 to 48 hrs post dose by automated hematology analyzer
Rattus norvegicus [22] = assay: Increase in allograft survival in stringent Dark Agouti to Lewis rat heterotopic vascular heart allotransplantation model assessed as allograft mean survival time at 0.1 mg/kg, po qd co-treated with 0.3 mg/kg, qd everolimus; format: functional
Rattus norvegicus [23] = assay: Increase in allograft survival in stringent Dark Agouti to Lewis rat heterotopic vascular heart allotransplantation model assessed as allograft mean survival time at 0.1 mg/kg, po qd co-treated with 10 mg/kg, po bid sotrastaurin; format: functional

SMILES: CO[C@H]1C[C@@H]2CC[C@@H](C)[C@@](O)(O2)C(=O)C(=O)N2CCCC[C@H]2C(=O)O[C@H]([C@H](C)C[C@@H]2CC[C@@H](OCCO)[C@H](OC)C2)CC(=O)[C@H](C)/C=C(\C)[C@@H](O)[C@@H](OC)C(=O)[C@H](C)C[C@H](C)/C=C/C=C/C=C/1C [EVEROLIMUS]
- MST (Rattus norvegicus [15]): 7 days

SMILES: COC(=O)[C@@H](CCN(C)C)N(C)C(=O)c1c(C)cc(-c2cccc(NS(=O)(=O)c3cc(C)c(Cl)cc3C)c2)cc1C
- Activity (Rattus norvegicus [14]): 67%

SMILES: CN1CCN(c2nc(C3=C(c4c[nH]c5ccccc45)C(=O)NC3=O)c3ccccc3n2)CC1 [SOTRASTAURIN]
- MST (Rattus norvegicus [18]): 7 days

SMILES: COC(=O)[C@H](C)NC(=O)c1c(C)cc(-c2cccc(NS(=O)(=O)c3cc(C)c(Cl)cc3C)c2)cc1C
- Activity (Rattus norvegicus [17]): 24%

SMILES: COC(=O)[C@H](CCN(C)C)NC(=O)c1c(C)cc(-c2cccc(NS(=O)(=O)c3cc(C)c(Cl)cc3C)c2)cc1C
- Activity (Rattus norvegicus [17]): 15%
- Activity (Rattus norvegicus [20]): 24%

SMILES: COC(=O)[C@H](CCN)NC(=O)c1c(C)cc(-c2cccc(NS(=O)(=O)c3cc(C)c(Cl)cc3C)c2)cc1C
- Activity (Rattus norvegicus [17]): 76%

SMILES: Cc1cc(S(=O)(=O)Nc2cccc(-c3cc(C)c(C(=O)N[C@H]4CCNC4=O)c(C)c3)c2)c(C)cc1Cl
- Activity (Rattus norvegicus [21]): inactive

SMILES: CCCCCCCCc1ccc(CCC(N)(CO)CO)cc1 [FINGOLIMOD]
- MST (Rattus norvegicus [22]): 38 days
- MST (Rattus norvegicus [23]): >68.5 days

Now from value to compound, other results behind:

- EC50 [1]: 1.2 µM
- IC50 [2]: > 10 µM
- EC50 [3]: > 10 µM
- Kd [4]: 0.00067 µM
- IC50 [5]: 0.0034 µM
- IC50 [6]: > 10 µM
- EC50 [7]: > 10 µM
- EC50 [8]: > 10 µM
- IC50 [9]: 0.802 µM
- EC50 [10]: > 10 µM
- IC50 [11]: 0.978 µM
SMILES: Cc1cc(S(=O)(=O)Nc2cccc(-c3cc(C)c(C(=O)N(C)[C@@H](CCN(C)C)C(=O)O)c(C)c3)c2)c(C)cc1Cl

- solubility [12]: < 4 µM
SMILES: CCOC(=O)[C@H](CCN(C)C)N(C)C(=O)c1c(C)cc(-c2cccc(NS(=O)(=O)c3cc(C)c(Cl)cc3C)c2)cc1C
- Activity (Rattus norvegicus [13]): 48%
- Activity (Rattus norvegicus [14]): 28%

- IC50 [5]: 0.0061 µM
SMILES: Cc1cc(S(=O)(=O)Nc2cccc(-c3cc(C)c(C(=O)N(C)[C@@H](C)C(=O)O)c(C)c3)c2)c(C)cc1Cl
- Activity (Rattus norvegicus [16]): 19%

- solubility [12]: < 4 µM
SMILES: COC(=O)[C@H](CN(C)C)N(C)C(=O)c1c(C)cc(-c2cccc(NS(=O)(=O)c3cc(C)c(Cl)cc3C)c2)cc1C
- Activity (Rattus norvegicus [17]): 37%

- solubility [12]: < 4 µM
SMILES: COC(=O)[C@H](C)N(C)C(=O)c1c(C)cc(-c2cccc(NS(=O)(=O)c3cc(C)c(Cl)cc3C)c2)cc1C
- Activity (Rattus norvegicus [17]): 21%

- IC50 [5]: 0.0021 µM
SMILES: Cc1cc(S(=O)(=O)Nc2cccc(-c3cc(C)c(C(=O)N[C@@H](CCN)C(=O)O)c(C)c3)c2)c(C)cc1Cl

- solubility [12]: 15 µM (≈ 9 µg/mL)
SMILES: Cc1cc(S(=O)(=O)Nc2cccc(-c3cc(C)c(C(=O)N(C)[C@@H](C)C(=O)OCCN(C)C)c(C)c3)c2)c(C)cc1Cl
- Activity (Rattus norvegicus [13]): 49%
- Activity (Rattus norvegicus [14]): 25%

- IC50 [5]: 0.0026 µM
SMILES: Cc1cc(S(=O)(=O)Nc2cccc(-c3cc(C)c(C(=O)N[C@@H](C)C(=O)O)c(C)c3)c2)c(C)cc1Cl
- Activity (Rattus norvegicus [19]): 20%

- IC50 [5]: 0.012 µM
SMILES: Cc1cc(S(=O)(=O)Nc2cccc(-c3cc(C)c(C(=O)N[C@@H](CCN(C)C)C(=O)O)c(C)c3)c2)c(C)cc1Cl

- IC50 [5]: 0.02 µM
SMILES: Cc1cc(S(=O)(=O)Nc2cccc(-c3cc(C)c(C(=O)N(C)[C@H](CCN(C)C)C(=O)O)c(C)c3)c2)c(C)cc1Cl

- IC50 [5]: 0.0084 µM
SMILES: Cc1cc(S(=O)(=O)Nc2cccc(-c3cc(C)c(C(=O)N(C)[C@@H](CN(C)C)C(=O)O)c(C)c3)c2)c(C)cc1Cl

— ChEMBL document CHEMBL2176995, “An oral sphingosine 1-phosphate receptor 1 (S1P(1)) antagonist prodrug with efficacy in vivo: discovery, synthesis, and evaluation” (J Med Chem, 2012)
